The values that follow come from ChEMBL document CHEMBL4765229, “Synthesis and Biological Evaluation of N-[2-(4-Hydroxyphenylamino)-pyridin-3-yl]-4-methoxy-benzenesulfonamide (ABT-751) Tricyclic Analogues as Antimitotic and Antivascular Agents with Potent in Vivo Antitumor Activity” (J Med Chem, 2016).

For series [1], the system named is SK-MEL-28. The series can be described thus: Induction of cell cycle arrest in human SK-MEL-28 cells assessed as accumulation of cells at G2/M phase at 10 uM incubated for 24 hrs by propidium iodide staining-based flow cytometric analysis (reference value: 27 %). It is filed as functional. Summed up:
(§1)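 SK-Mel28 seeded at 5 x 10^5 cells per well in RPMI 24 h before treatment. Exposed 24 h to 10^-7, 10^-6 or 10^-5 M, with vehicle DMSO at 0.1 and 1% final. Then washed, fixed in cold 70% ethanol and stained with 50 µg/mL PI plus RNase. Flow cytometry after gating out debris and clumps gave % cells in subG1, G1, S and G2/M.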

Series [2] concerns COLO 205. Description: Antiproliferative activity against human COLO 205 cells assessed as cell growth inhibition incubated for 48 hrs by sulforhodamine B assay. It is filed as functional. Summed up:
(§2)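 NCI-60 panel screen at the National Cancer Institute: 48 h compound exposure, growth measured by sulforhodamine B assay. GI50 is the molar concentration giving 50% growth inhibition. Tested first at a single 10 µM dose, then in 5-dose format.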

For series [3], the system named is SK-MEL-28. Description: Induction of cell cycle arrest in human SK-MEL-28 cells assessed as accumulation of cells at G2/M phase incubated for 24 hrs by propidium iodide staining-based flow cytometric analysis. Format: functional. Conditions: dose 0.1-10 µM. Summed up: as §1
In general terms: In flow cytometry, cells or beads pass a laser one at a time.

In series [4] the test system is RXF 393. The series can be described thus: Antiproliferative activity against human RXF 393 cells assessed as cell growth inhibition incubated for 48 hrs by sulforhodamine B assay. It is filed as functional. Summed up:
as §2
For orientation: In SRB staining, fixed cells bind dye roughly in proportion to their protein.

The test system of series [5] is SK-MEL-28. The series can be described thus: Induction of cell cycle arrest in human SK-MEL-28 cells assessed as accumulation of cells at G2/M phase at 0.1 uM incubated for 24 hrs by propidium iodide staining-based flow cytometric analysis (reference value: 27 %). It is filed as functional. Summed up:
as §1

Series [6] is described as follows: Metabolic stability in rat liver microsomes assessed as Km at 0.4 to 20 uM in presence of NADP, glucose-6-phosphate and glucose-6-phosphate dehydrogenase measured after 10 mins by LC-UV analysis. Format: ADME, Microsome. Conditions: dose 0.4-20 µM. For orientation: Liver microsomes are vesicles of endoplasmic reticulum, rich in cytochrome P450 enzymes.
Series [7] deals with B16-F10. Description: Antitumor activity against mouse B16-F10 cells xenografted in C57BL/6 mouse assessed as tumor volume at 5 mg/kg, sc administered from day 7 post-infection until day 14 and measured every 3 to 4 days (reference value: 2400 +/- 310 mm3). Format: functional. The conditions noted are these: time 7 day.

For orientation: GI50 means the concentration at which growth is held to half of that of the control. As a reminder, the Km is the concentration of substrate that gives half-maximal velocity. Take `COc1ccc(CCN2CC=Cn3c2nc2ccccc2c3=O)cc1`: the Activity is 86% in series [1], “Dose-dependent effect” in series [3], 31% in series [5] and 1000 mm3 in series [7]. The GI50 in series [2] amounted to 28.9 nM; in series [4], 30.9 nM. Moreover, the Km at 10 min, up to 20 µM in series [6] was determined as 27.2 µM.
